Laboratory results published in ChEMBL document CHEMBL1133692, “Modeling of the inhibition of retroviral integrases by styrylquinoline derivatives” (J Med Chem, 2000).

Each compound was assayed against Gag-Pol polyprotein (Rous sarcoma virus (strain Prague C) (RSV-PrC), UniProt P03354) (assay: Inhibition of rous sarcoma virus (RSV) Integrase.).
Summary of the method: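 His-tagged RSV integrase catalytic core expressed in E. coli BL21(DE3) (IPTG 1 mM, 3 h, 37 °C) and purified on Ni-NTA. Disintegration assay used 0.5 pmol 5′-32P-labeled annealed DRSV oligonucleotide with 2 pmol core in Tris buffer pH 7.2 for 1 h at 37 °C. Products were resolved on a 15% denaturing polyacrylamide gel and quantified by phosphorimager. IC50 is the concentration halving activity.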

Chain of Gag-Pol polyprotein (P03354 1281-1567 limits assumed): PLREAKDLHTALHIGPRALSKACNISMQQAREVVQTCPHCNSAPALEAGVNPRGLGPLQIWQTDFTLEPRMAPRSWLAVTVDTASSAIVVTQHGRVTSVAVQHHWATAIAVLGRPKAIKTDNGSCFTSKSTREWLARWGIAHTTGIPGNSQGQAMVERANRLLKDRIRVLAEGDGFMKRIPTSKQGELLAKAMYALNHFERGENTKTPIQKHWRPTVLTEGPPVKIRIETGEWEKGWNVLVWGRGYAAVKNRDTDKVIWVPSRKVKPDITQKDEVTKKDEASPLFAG

SMILES | IC50 [µM]
CC(=O)Oc1cccc2ccc(/C=C/c3ccccc3)nc12 | > 100
O=C(O)c1ccc2ccc(/C=C/c3ccc(O)cc3O)nc2c1O | 38.3
O=C(O)c1ccc2ccc(/C=C/c3cc(O)c(O)c(O)c3)nc2c1O | 2.1
O=C(O)c1ccc2ccc(/C=C/c3ccc(O)c(O)c3)nc2c1O | 2.3
O=C(O)c1ccc2ccc(/C=C/c3ccccc3)nc2c1O | 10.3
Cc1ccc2cccc(OC(=O)/C=C/c3ccc(O)c(O)c3)c2n1 | > 100
O=C(O)c1ccc2ccc(/C=C/c3ccc(O)cc3)nc2c1O | 20.9
Oc1ccc(/C=C/c2ccc3cccc(O)c3n2)cc1O | 65.1
Nc1cccc2ccc(/C=C/c3ccc(O)c(O)c3)nc12 | > 100
CC(=O)Oc1ccc(/C=C/c2ccc3cccc(OC(C)=O)c3n2)cc1OC(C)=O | > 100
N#Cc1ccc2ccc(/C=C/c3ccc(O)c(O)c3)nc2c1O | 38
O=C(O)c1cc(/C=C/c2ccc3ccc(C(=O)O)c(O)c3n2)ccc1O | 7.4
Oc1cccc2ccc(/C=C/c3ccccc3)nc12 | > 100
O=[N+]([O-])c1cccc2ccc(/C=C/c3ccc(O)c(O)c3)nc12 | > 100

The compounds below were run against Human immunodeficiency virus type 1 integrase (Human immunodeficiency virus 1, UniProt Q7ZJM1) (assay: Inhibition of human immunodeficiency virus-1 (HIV-1) integrase.).
Summary of the method: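 Disintegration assay with His-tagged HIV-1 integrase catalytic core, expressed in E. coli BL21(DE3) and Ni-NTA purified. Substrate was 0.5 pmol of 5′-32P-labelled, self-annealed DHIV oligonucleotide, reacted with 2 pmol core in Tris buffer pH 7.2 for 1 h at 37 °C. Products were resolved on 15% denaturing polyacrylamide gel and quantified by phosphorimaging. IC50 is the drug concentration halving enzyme activity.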

Chain of Human immunodeficiency virus type 1 integrase (Q7ZJM1 whole entry): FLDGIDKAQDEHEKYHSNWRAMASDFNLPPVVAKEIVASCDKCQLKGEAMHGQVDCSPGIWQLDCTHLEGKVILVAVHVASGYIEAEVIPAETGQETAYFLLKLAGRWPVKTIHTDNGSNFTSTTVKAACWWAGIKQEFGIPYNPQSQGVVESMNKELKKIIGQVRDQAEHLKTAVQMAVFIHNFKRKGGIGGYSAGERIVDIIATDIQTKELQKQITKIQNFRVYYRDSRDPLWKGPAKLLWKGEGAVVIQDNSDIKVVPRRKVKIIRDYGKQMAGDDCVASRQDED

SMILES | IC50 [µM]
O=C(O)c1ccc2ccc(/C=C/c3ccc(O)cc3O)nc2c1O | 2.5
